Measurements as given in ChEMBL document CHEMBL4196194, “De Novo Design of α-Helical Lipopeptides Targeting Viral Fusion Proteins: A Promising Strategy for Relatively Broad-Spectrum Antiviral Drug Discovery” (J Med Chem, 2018).
≈ marks a conversion by molar mass, not a printed value. Calls of active or inactive are those of the source. No cut-off for these calls is given here. Where a SMILES comes first, the peptide text is derived from it. [ ]: non-standard residue; d: D form. The star is where a group is joined. Palmitoyl = CCCCCCCCCCCCCCCC(=O)*; βAla = NCCC(=O)O

Tests used:
[1] = test system: Influenza A virus; test: Inhibition of influenza A virus infected in MDCK cells assessed as inhibition of viral load treated with compound at 0 to 2 hrs post-infection by RT-qPCR method based time of addition assay; format: functional
Summary of the method: (§1)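 MDCK cells (2.0 × 10^5/well) washed with PBS, virus adsorbed (MOI 0.05) 60 min at 4 °C, washed, then compound present only during 0–10, 0–2, 2–5, 5–8 or 8–10 h postinfection; cultured in fresh medium to 10 h, total RNA extracted, viral load by absolute one-step RT-qPCR; triplicate, versus PBS control.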

[2] = test system: Influenza A virus; details: A/Puerto Rico/8/1934(H1N1), 0.1 to 1000 uM
[3] = Inhibition of MERS-CoV spike protein-mediated cell-cell fusion in 293T/MERS/EGPF cells assessed as reduction in cell fusion incubated for 4 hrs by inverted fluorescence microscopy; format: cell-based, Middle East respiratory syndrome-related coronavirus
Summary of the method: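 Huh-7 cells expressing DPP4 plated 5 × 10^4/well, 5 h at 37 °C; serially diluted peptide added, then 293T cells carrying MERS-CoV S and EGFP (or EGFP-only control cells), 1 × 10^4/well. After 4 h coculture at 37 °C, fused and unfused effector cells counted by fluorescence microscopy.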

[4] = test system: Influenza B virus; test: Antiviral activity against Influenza B virus (B/Lee/40); format: functional, organism-based; details: B/Lee/1940
[5] = test system: Influenza A virus; test: Binding affinity to influenza A virus hemagglutinin 2 synthetic peptide N66 assessed as changes in alpha-helical structures at 10 uM at pH 5 by CD spectroscopy
Summary of the method: (§2)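 Peptides at 10 μM final. HR1P incubated with test peptide 30 min at 25 °C in 10 mM phosphate, pH 7.4; N66 30 min at 30 °C in 10 mM sodium acetate/10 mM sodium phosphate/150 mM NaCl, pH 5.0; measured at 25 °C. Mean residue ellipticity; helicity from −33000 deg cm2 dmol−1 = 100%.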

[6] = Cytotoxicity in MDCK cells assessed as reduction in cell viability incubated for 72 hrs by cell-titer-Glo cell viability assay; format: cell-based, Canis lupus familiaris; details: dog
[7] = test system: Middle East respiratory syndrome-related coronavirus; test: Antiviral activity against MERS-CoV pseudovirus infected in human HuH7 cells treated with 30 mins pre-treated pseudovirus/compopund mixture and measured after 48 hrs by luciferase reporter assay; format: functional, organism-based
Summary of the method: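 Serially diluted peptide premixed with MERS-CoV pseudovirus 30 min at 37 °C, then added to Huh-7 cells; medium replaced at 12 h postinfection and cells cultured a further 48 h at 37 °C before luciferase read-out.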

[8] = test system: Influenza A virus; test: Binding affinity to influenza A virus hemagglutinin 2 synthetic peptide N66 at pH 5 by sedimentation velocity analysis
Summary of the method: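 Complexes at 150 μM final: with HR1P 30 min at 25 °C in 10 mM phosphate pH 7.4; with N66 30 min at 30 °C in sodium acetate/phosphate/NaCl pH 5.0. Sedimentation velocity at 280 nm, 3000 then 60000 rpm, 25 °C; c(s) distribution and molecular weight derived.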

[9] = test system: Middle East respiratory syndrome-related coronavirus; test: Binding affinity to MERS-CoV spike protein synthetic peptide HR1P assessed as changes in alpha-helical structures at 10 uM at pH 7.4 by CD spectroscopy; summary of the method: as §2
[10] = test system: Influenza A virus; test: Inhibition of influenza A virus infected in MDCK cells assessed as inhibition of viral load treated with compound at 0 to 10 hrs post-infection by RT-qPCR method based time of addition assay; format: functional; summary of the method: as §1
[11] = Selectivity index, ratio of CC50 for cytotoxicity in MDCK cells to EC50 for antiviral activity against Influenza A virus (A/Hong Kong/8/1968([…])) infected in HEK293T cells; format: toxicity, cell-based; details: dog
[12] = test system: Rattus norvegicus; test: Clearance in Sprague-Dawley rat at 5 mg/kg, iv administered as single dose by LC-MS/MS analysis; format: ADME, organism-based; details: in vivo
[13] = Cytotoxicity in human TZM-bl cells; format: cell-based
[14] = test system: Influenza A virus; test: Binding affinity to influenza A virus hemagglutinin 2 synthetic peptide N66 at 75 uM incubated for 30 mins by Coomassie blue R250 staining based native polyacrylamide gel electrophoresis method
Summary of the method: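 Equimolar mix with N66 (150 μM each) in sodium acetate/phosphate/NaCl pH 5.0, 30 min at 30 °C; neutralized with 200 mM Tris pH 8.5, diluted 1:1 in Tris-glycine sample buffer, run on 15% Tris-glycine gel, running buffer pH 8.8 (90 V then 150 V, 2.5 h); Coomassie R250 stain.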

[15] = test system: Middle East respiratory syndrome-related coronavirus; test: Binding affinity to MERS-CoV spike protein synthetic peptide HR1P assessed as melting temperature at 10 uM at pH 7.4 by CD spectroscopy
Summary of the method: (§3)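 Thermal unfolding by CD at 222 nm, 10–90 °C at 2 °C/min. Samples held 10 μM peptide: for HR1P in 10 mM phosphate pH 7.4; for N66 in 10 mM sodium acetate with 10 mM sodium phosphate and 150 mM NaCl, pH 5.0.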

[16] = test system: Influenza A virus; test: Inhibition of influenza A virus infected in MDCK cells assessed as inhibition of viral load treated with compound at 8 to 10 hrs post-infection by RT-qPCR method based time of addition assay; format: functional, organism-based; summary of the method: as §1
[17] = biological target: Hemagglutinin (Influenza A virus (A/Puerto Rico/8/1934(H1N1))) (UniProt P03452); test: Inhibition of Influenza A virus (A/Puerto Rico/8/1934(H1N1)) Hemagglutinin 1-induced aggregation of chicken erythrocytes at 0.05 to 100 uM
[18] = Cmax in Sprague-Dawley rat at 5 mg/kg, iv administered as single dose by LC-MS/MS analysis; format: ADME, organism-based; set-up: dose 5 mg/kg, route intravenous; details: in vivo
[19] = Cytotoxicity in human HuH7 cells assessed as reduction in cell viability incubated for 48 hrs by CCK8 assay; format: cell-based, Huh-7
Summary of the method: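 Huh-7 cells (1 × 10^5 cells/mL suspension seeded) grown 12 h at 37 °C, 5% CO2, then serially diluted peptide added for 48 h; untreated blank and Triton X-100 controls. CCK-8 added for 2 h, absorbance at 450 nm.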

[20] = test system: Influenza A virus; test: Inhibition of influenza A virus infected in MDCK cells assessed as inhibition of viral load treated with compound at 2 to 5 hrs post-infection by RT-qPCR method based time of addition assay; format: functional, organism-based; summary of the method: as §1
[21] = AUC (0 to t) in Sprague-Dawley rat at 5 mg/kg, iv administered as single dose by LC-MS/MS analysis; format: ADME, organism-based; details: in vivo
[22] = test system: Influenza A virus; test: Antiviral activity against influenza A virus Hong Kong/8/1968(H3N2) infected in HEK293T cells assessed as inhibition of viral replicon activity incubated for 30 hrs by dual-Glo luciferase assay; format: functional, organism-based; details: HEK-293T
Summary of the method: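 HEK293T cells (2.5 × 10^4/well) transfected with plasmids for NP, PB1, PB2, PA plus p0LN-S-Luc firefly and pRL-SV40 Renilla reporters; serially diluted compound added 6 h post-transfection, luciferase read after 30 h by Dual-Glo. Activity = firefly/Renilla ratio; % inhibition normalized to positive and negative controls, curve-fitted; three independent measurements.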

[23] = biological target: Hemagglutinin (Influenza A virus (A/Puerto Rico/8/1934(H1N1))) (UniProt P03452); test: Inhibition of Influenza A virus (A/Puerto Rico/8/1934(H1N1)) Hemagglutinin 2-mediated hemolysis of chicken erythrocytes at acidic pH conditions
[24] = test system: Influenza A virus; test: Binding affinity to influenza A virus hemagglutinin 2 synthetic peptide N66 assessed as melting temperature at 10 uM at pH 5 by CD spectroscopy; summary of the method: as §3
[25] = Solubility in pure water at 2 mg by HPLC-UV method; format: physicochemical

Hemagglutinin (Influenza A virus (A/Puerto Rico/8/1934(H1N1))), sequence (P03452 whole entry): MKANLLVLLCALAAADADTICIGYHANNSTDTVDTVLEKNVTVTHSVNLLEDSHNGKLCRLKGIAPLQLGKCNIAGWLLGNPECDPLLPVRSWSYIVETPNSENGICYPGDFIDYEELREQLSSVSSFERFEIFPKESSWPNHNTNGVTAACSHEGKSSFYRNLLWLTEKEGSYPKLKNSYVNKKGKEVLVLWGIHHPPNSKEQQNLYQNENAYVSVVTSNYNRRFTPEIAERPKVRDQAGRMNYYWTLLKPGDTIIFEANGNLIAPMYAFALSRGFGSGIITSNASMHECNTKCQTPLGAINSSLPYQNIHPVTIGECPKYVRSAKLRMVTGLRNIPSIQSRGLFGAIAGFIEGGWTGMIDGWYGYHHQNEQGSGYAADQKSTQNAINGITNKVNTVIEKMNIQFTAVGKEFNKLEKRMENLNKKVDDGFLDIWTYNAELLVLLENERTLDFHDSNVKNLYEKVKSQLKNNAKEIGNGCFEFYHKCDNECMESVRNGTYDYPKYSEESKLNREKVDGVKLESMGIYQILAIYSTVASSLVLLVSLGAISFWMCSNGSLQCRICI

Q: With `CCCCCCCCCCCCCCCC(=O)NCCCC[C@H](NC(=O)CCNC(=O)[C@H](CCCCN)NC(=O)[C@H](CCCCN)NC(=O)[C@H](CCC(N)=O)NC(=O)[C@@H](NC(=O)[C@H](CCC(=O)O)NC(=O)[C@H](CCC(=O)O)NC(=O)[C@@H](NC(=O)[C@H](CCCCN)NC(=O)[C@H](CCCCN)NC(=O)[C@H](CCC(N)=O)NC(=O)[C@@H](NC(=O)[C@H](CCC(=O)O)NC(=O)[C@H](CCC(=O)O)NC(=O)[C@@H](NC(=O)[C@H](CCCCN)NC(=O)[C@H](CCCCN)NC(=O)[C@H](CCC(N)=O)NC(=O)[C@@H](NC(=O)[C@H](CCC(=O)O)NC(=O)[C@H](CCC(=O)O)NC(=O)[C@@H](NC(=O)[C@H](CCCCN)NC(=O)[C@H](CCCCN)NC(=O)[C@H](CCC(N)=O)NC(=O)[C@@H](NC(=O)[C@H](CCC(=O)O)NC(=O)[C@H](CCC(=O)O)NC(=O)[C@@H](NC(=O)[C@H](CCCCN)NC(=O)[C@H](CCCCN)NC(=O)[C@H](CCC(N)=O)NC(=O)[C@@H](NC(=O)[C@H](CCC(=O)O)NC(=O)[C@H](CCC(=O)O)NC(=O)[C@@H](NC(C)=O)[C@@H](C)CC)[C@@H](C)CC)[C@@H](C)CC)[C@@H](C)CC)[C@@H](C)CC)[C@@H](C)CC)[C@@H](C)CC)[C@@H](C)CC)[C@@H](C)CC)[C@@H](C)CC)C(N)=O` (Ac-IEEIQKKIEEIQKKIEEIQKKIEEIQKKIEEIQKK[βAla]K(Palmitoyl)-NH2) as the compound, how does the “inhibition (INH)” value [1] read?
A: 60%

Q: And the inhibition [2]?
A: inactive

Q: What about the EC50 [3] of the same compound?
A: 0.11 µM

Q: And the EC50 [4]?
A: 1.87 µM

Q: What about the Activity [5] of the same compound?
A: Active

Q: And the CC50 at 72 h [6]?
A: > 100 µM

Q: And the Activity [7]?
A: Active

Q: And the Activity [8]?
A: Active

Q: What about the Activity [9] of the same compound?
A: Active

Q: And the “inhibition (INH)” value [10]?
A: 60%

Q: And the selectivity ratio [11]?
A: > 143

Q: And the CL [12]?
A: 0.345 mL/min/kg

Q: What about the CC50 [13] of the same compound?
A: > 100 µM

Q: And the Activity [14]?
A: Active

Q: And the Tm [15]?
A: > 90 °C

Q: And the inhibition [16]?
A: inactive

Q: And the inhibition [17]?
A: inactive

Q: What about the Cmax [18] of the same compound?
A: 97.6 µg/mL

Q: What about the CC50 at 48 h [19] of the same compound?
A: > 100 µM

Q: And the inhibition [20]?
A: inactive

Q: What about the AUC(0-t) [21] of the same compound?
A: 235 µg·h/mL

Q: What about the EC50 [22] of the same compound?
A: 0.7 µM

Q: What about the inhibition [23] of the same compound?
A: Active

Q: What about the Tm [24] of the same compound?
A: 83.1 °C

Q: And the solubility [25]?
A: 8870 µg/mL (≈ 1830 µM)
